Assay results as given in ChEMBL document CHEMBL1132495, “Alpha(2) adrenoceptor agonists as potential analgesic agents. 1. (Imidazolylmethyl)oxazoles and -thiazoles” (J Med Chem, 1999).

Legend:
[1] = biological target: T1, Adrenergic receptor alpha-2 (Rattus norvegicus, UniProt P22086+P19328+P22909); assay: In vitro binding affinity against alpha-2 adrenergic receptor in rat
T1 sequence (P22086 whole entry): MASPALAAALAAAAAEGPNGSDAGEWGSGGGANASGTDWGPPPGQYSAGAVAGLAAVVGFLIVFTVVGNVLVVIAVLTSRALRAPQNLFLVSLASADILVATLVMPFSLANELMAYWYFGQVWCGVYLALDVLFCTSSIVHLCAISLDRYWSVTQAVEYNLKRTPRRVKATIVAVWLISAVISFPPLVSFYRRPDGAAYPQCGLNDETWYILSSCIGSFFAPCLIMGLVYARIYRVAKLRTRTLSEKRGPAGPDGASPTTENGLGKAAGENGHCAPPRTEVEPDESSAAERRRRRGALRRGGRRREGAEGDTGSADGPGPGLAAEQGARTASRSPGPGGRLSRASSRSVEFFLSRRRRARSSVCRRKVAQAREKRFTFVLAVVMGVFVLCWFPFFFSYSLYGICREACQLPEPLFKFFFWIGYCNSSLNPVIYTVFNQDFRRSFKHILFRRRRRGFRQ
T1 sequence (P19328 whole entry): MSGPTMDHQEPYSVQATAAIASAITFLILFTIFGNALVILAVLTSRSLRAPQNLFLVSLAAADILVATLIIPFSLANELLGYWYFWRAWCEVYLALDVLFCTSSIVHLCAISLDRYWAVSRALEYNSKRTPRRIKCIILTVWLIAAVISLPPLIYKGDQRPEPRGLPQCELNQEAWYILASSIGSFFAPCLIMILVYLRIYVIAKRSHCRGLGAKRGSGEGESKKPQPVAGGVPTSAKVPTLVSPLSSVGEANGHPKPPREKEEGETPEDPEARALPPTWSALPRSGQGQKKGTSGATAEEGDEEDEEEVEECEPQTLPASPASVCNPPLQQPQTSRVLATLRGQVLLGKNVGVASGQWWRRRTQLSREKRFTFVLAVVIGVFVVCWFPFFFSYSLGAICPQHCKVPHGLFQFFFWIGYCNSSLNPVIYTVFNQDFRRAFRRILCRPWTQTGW
T1 sequence (P22909 whole entry): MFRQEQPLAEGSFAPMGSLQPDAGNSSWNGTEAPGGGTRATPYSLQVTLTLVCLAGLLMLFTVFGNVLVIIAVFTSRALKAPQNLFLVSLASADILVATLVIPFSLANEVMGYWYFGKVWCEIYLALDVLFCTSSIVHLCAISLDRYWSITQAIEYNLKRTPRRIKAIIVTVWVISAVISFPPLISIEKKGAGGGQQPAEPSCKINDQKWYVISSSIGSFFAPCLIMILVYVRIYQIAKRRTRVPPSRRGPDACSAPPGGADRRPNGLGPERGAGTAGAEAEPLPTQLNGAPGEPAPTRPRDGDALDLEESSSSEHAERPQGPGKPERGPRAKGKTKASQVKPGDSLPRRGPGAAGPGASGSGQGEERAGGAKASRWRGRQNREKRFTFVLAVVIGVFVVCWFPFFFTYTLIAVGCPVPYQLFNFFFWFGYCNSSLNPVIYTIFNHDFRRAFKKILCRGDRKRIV
How it was run: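 Rat cortex synaptic membranes (male Wistar rats, 150-250 g; homogenized in HEPES-sucrose, spun at 1000g then 42000g, pellet washed in 3 mM K phosphate pH 7.5 with 30 min 25 °C preincubation). Displacement of [3H]p-aminoclonidine (0.1 nM), 20 min at 25 °C; filtration, scintillation counting. 8-10 concentrations in triplicate; Ki from single-site fit, nonspecific binding as fitted parameter.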

Mus musculus [2] = organism: Mus musculus; assay: Mouse Acetylcholine-induced Abdominal Irritant Test activity (MAIT); assay type: functional; conditions: Abdomen
How it was run: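 Male CD-1 mice, 18-24 g, fed ad libitum until testing. Compound or vehicle given orally by gavage; at set intervals afterwards, acetylcholine bromide 5.5 mg/kg i.p. Mice observed in bell jars for a single abdominal response; % antinociception per dose taken from responder counts. ED50 with 95% confidence limits by Litchfield-Wilcoxon probit analysis, including a chi-square test for linearity.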

Mus musculus [3] = organism: Mus musculus; assay: Mouse Acetylcholine-induced Abdominal Irritant Test activity(MAIT) of the compound.; conditions: Abdomen

Row | Compound | Ki [1] [nM] | ED50 (Mus musculus [2]) [mg/kg] | ED50 (Mus musculus [3]) [mg/kg]
1 | CCc1nc(Cc2c[nH]cn2)sc1C | 18 | > 30 | –
2 | CCc1sc(C)nc1Cc1c[nH]cn1 | 10 | 2.3 | –
3 | CCc1nc(CC)c(Cc2c[nH]cn2)s1 | 23 | > 30 | –
4 | CCc1nc(C(C)c2c[nH]cn2)c(CC)s1 (centres undefined) | 407 | 16 | –
5 | CC(C)c1nc(Cc2c[nH]cn2)c(C(C)C)o1 | 714 | 6.9 | –
6 | CCc1nc(Cc2c[nH]cn2)c(C)s1 | 57 | > 30 | –
7 | CCc1nc(Cc2c[nH]cn2)c(CC)o1 | 58 | 2.8 | –
8 | CCc1nc(Cc2cn[nH]n2)c(CC)s1 | > 1000 | > 30 | –
9 | CCc1nc(CC)c(C(C)c2c[nH]cn2)s1 (centres undefined) | 97 | > 30 | –
10 | CCc1nc(Cc2ncc[nH]2)c(CC)s1 | > 1000 | > 30 | –
11 | CCc1nc(Cc2nc[nH]n2)c(CC)s1 | > 1000 | > 30 | –
12 | CCc1sc(Cc2c[nH]cn2)nc1C | 18 | 2.8 | –
13 | CCc1csc(Cc2c[nH]cn2)n1 | 36 | > 30 | –
14 | CCc1nc(Cc2c[nH]cn2)sc1CC | 86 | > 30 | –
15 | Cc1nc(Cc2c[nH]cn2)c(C)o1 | > 1000 | > 30 | –
16 | Cc1nc(C)c(C(c2ccccc2)c2c[nH]cn2)s1 (centres undefined) | 269 | > 30 | –
17 | Cc1nc(Cc2c[nH]cn2)c(C)s1 | 38 | > 30 | –
18 | CCc1nc(Cc2c[nH]cn2)c(C(C)C)s1 | 235 | 25.3 | –

Row | Compound | Ki [1] [nM] | ED50 (Mus musculus [2]) [mg/kg] | ED50 (Mus musculus [3]) [mg/kg]
19 | c1nc(Cc2nc3c(s2)CCC3)c[nH]1 | 28 | > 30 | –
20 | CCc1cnc(Cc2c[nH]cn2)s1 | 381 | > 30 | –
21 | c1ccc2sc(Cc3c[nH]cn3)nc2c1 | 18 | > 30 | –
22 | c1nc(Cc2nc3c(s2)CCCC3)c[nH]1 | 110 | > 30 | –
23 | CCc1sc(C(C)C)nc1Cc1c[nH]cn1 | 28 | 7.5 | –
24 | CCCCc1nc(Cc2c[nH]cn2)c(CCCC)s1 | 35 | > 30 | –
25 | CCc1sc(C(F)(F)F)nc1Cc1c[nH]cn1 | 320 | 20.3 | –
26 | CCCc1nc(Cc2c[nH]cn2)c(CCC)s1 | 97 | 30 | –
27 | Cc1nc(Cc2c[nH]cn2)sc1C | 11 | 1.7 | –
28 | Cc1nc(C)c(Cc2c[nH]cn2)s1 | 8 | 1 | –
29 | CCc1nc(Cc2c[nH]cn2)c(CC)s1 | 17 | 1.8 | –
30 | CCc1nc(C(Cc2ccccc2)c2c[nH]cn2)c(CC)s1 (centres undefined) | 37 | > 30 | –
31 | CCc1sc(-c2ccccc2)nc1Cc1c[nH]cn1 | 13 | 15 | –
32 | Cc1nc(C)c(C(C)c2c[nH]cn2)s1 (centres undefined) | 60 | > 30 | –
33 | CC(C)c1nc(Cc2c[nH]cn2)c(C(C)C)s1 | 285 | 23.8 | –
34 | Cc1cccc(C(C)c2c[nH]cn2)c1C (single isomer, unassigned) [DEXMEDETOMIDINE] | 0.015 | – | 0.09
35 | CCc1nc(Cc2[nH]cnc2C)c(CC)s1 [ENTRY 68 A] | 53 | – | –
